Data: ChEMBL document CHEMBL1122519, “Bispyridinamines: a new class of topical antimicrobial agents as inhibitors of dental plaque” (1984)

Key:
[1] = test system: Pseudomonas aeruginosa; assay: Minimum antimicrobial inhibitory concentration against Pseudomonas aeruginosa MGH-2; type: functional
Procedure, shortened: (§1)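 Serial twofold tube dilution in tryptose phosphate broth. Each compound was prepared as a 1000 μg/mL aqueous stock and diluted in double-strength broth, then 2×10^5 cells were added. Tubes were incubated aerobically at 37 °C for 24 h. The MIC was taken as the lowest concentration with no visible growth.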

[2] = test system: Escherichia coli; assay: Antimicrobial minimum inhibitory concentration against Escherichia coli 100/B22; type: functional; procedure, shortened: as §1
[3] = test system: Escherichia coli; assay: Antimicrobial minimum inhibitory concentration against Escherichia coli AB1932-1; type: functional; procedure, shortened: as §1
[4] = test system: Escherichia coli; assay: Minimum inhibitory concentration against Escherichia coli (Vogel); type: functional; procedure, shortened: as §1
[5] = test system: Proteus mirabilis; assay: Minimum antimicrobial inhibitory concentration against Proteus mirabilis MGH-1; type: functional; procedure, shortened: as §1
[6] = test system: Staphylococcus aureus; assay: Minimum antimicrobial inhibitory concentration against Staphylococcus aureus; type: functional; procedure, shortened: as §1
[7] = test system: Streptococcus mutans; assay: Minimum plaque inhibitory concentration using a standard test organism, Streptococcus mutans OMZ-61; type: functional, organism-based
Procedure, shortened: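 Ceramic hydroxylapatite plates were soaked twice for 1 min each in compound at […] (aqueous), air-dried and rinsed, then hung in sucrose beef-extract medium (pH 7.0) inoculated with late-log S. mutans OMZ-61. Incubation was anaerobic at 37 °C for 24 h, and treatment plus reinoculation were repeated for a second 24 h. Plaque was stained with 1% FD&C Red No. 3 and scored visually. The value is the lowest concentration giving no plaque while medium growth matched control.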

[8] = test system: Klebsiella pneumoniae; assay: Minimum inhibitory concentration against Klebsiella pneumonia 39645; type: functional; procedure, shortened: as §1

| SMILES | MIC [1] [µg/mL] | MIC [2] [µg/mL] | MIC [3] [µg/mL] | MIC [4] [µg/mL] | MIC [5] [µg/mL] | MIC [6] [µg/mL] | Concentration [7] [%] | MIC [8] [µg/mL] |
| --- | --- | --- | --- | --- | --- | --- | --- | --- |
| Br.Br.c1cn(CCCCCn2ccc(=NC3CCCCC3)cc2)ccc1=NC1CCCCC1 | > 500 | > 500 | > 500 | > 500 | > 500 | 125 | > 1 | > 500 |
| CS(=O)(=O)O.CS(=O)(=O)O.Clc1ccc(N=c2ccn(CCCCCCn3ccc(=Nc4ccc(Cl)cc4)cc3)cc2)cc1 | 500 | 15.6 | 3.9 | 15.6 | 500 | 3.9 | > 1 | 500 |
| CCCCCCCN=c1ccn(CCCCCCCCn2ccc(=NCCCCCCC)cc2)cc1.Cl.Cl | 31.3 | 2 | 1 | 2 | 62.6 | 0.5 | 0.1 | 2 |
| Br.Br.CCCCC(CC)CN=c1ccn(CCCCCCCCCCCCn2ccc(=NCC(CC)CCCC)cc2)cc1 (centres undefined) | 3.9 | 1 | 1 | 1 | 3.9 | 0.5 | 0.004 | 2 |
| Br.Br.CCCCCCCCCCN=c1ccn(CCCCCCCn2ccc(=NCCCCCCCCCC)cc2)cc1 | 7.8 | 3.9 | 3.9 | 3.9 | 3.9 | 1 | 0.01 | 7.8 |
| CCCCCCCCN=c1ccn(CCCCCCn2ccc(=NCCCCCCCC)cc2)cc1.Cl.Cl | 31.3 | 0.5 | 0.5 | 1 | 15.6 | 0.2 | 0.004 | 2 |
| CS(=O)(=O)O.CS(=O)(=O)O.Clc1ccc(N=c2ccn(CCCCCCCCCCn3ccc(=Nc4ccc(Cl)cc4)cc3)cc2)cc1 | 62.5 | 1.6 | 0.8 | 1.6 | > 125 | 0.4 | > 1 | 3.1 |
| Br.Br.CCCCCCN=c1ccn(CCCCCCCn2ccc(=NCCCCCC)cc2)cc1 | > 125 | 7.8 | 7.8 | 15.6 | > 125 | 0.4 | > 1 | 15.6 |
| Br.Br.CCCCC(CC)CN=c1ccn(CCCCCCCCn2ccc(=NCC(CC)CCCC)cc2)cc1 (centres undefined) | 125 | 2 | 1 | 3.9 | 125 | 0.3 | 0.004 | 7.8 |
| Br.Br.c1cn(CCCCCCCCCn2ccc(=NC3CCCCC3)cc2)ccc1=NC1CCCCC1 | 500 | 31.3 | 31.3 | 31.3 | > 500 | 1 | > 1 | 125 |
| Br.Br.Clc1ccc(N=c2ccn(CCCCCCCCCn3ccc(=Nc4ccc(Cl)cc4)cc3)cc2)cc1 | 125 | 2 | 1 | 1 | > 125 | 0.6 | > 1 | 7.8 |
| Br.Br.CCCCCCCN=c1ccn(CCCCn2ccc(=NCCCCCCC)cc2)cc1 | > 250 | 15.6 | 7.8 | 31.3 | > 250 | 1 | > 1 | > 125 |
| Br.Br.CCCCC(CC)CN=c1ccn(CCCCCCCCCCn2ccc(=NCC(CC)CCCC)cc2)cc1 (centres undefined) | 48.4 | 0.8 | 0.4 | 1.5 | 12.1 | 0.2 | 0.003 | 3 |
| Br.Br.CCCCCCCCCCN=c1ccn(CCCCCCCCCCCCn2ccc(=NCCCCCCCCCC)cc2)cc1 | 15.6 | 15.6 | 31.3 | 7.8 | 15.6 | 2 | 0.1 | 31.3 |
| Br.Br.CCCCCCCCCCCCN=c1ccn(CCCCCCCn2ccc(=NCCCCCCCCCCCC)cc2)cc1 | 62.5 | 62.5 | 62.5 | 62.5 | 62.5 | 3.9 | 0.1 | > 62.5 |
| Br.Br.CCCCCCCCCCCCN=c1ccn(CCCCCCn2ccc(=NCCCCCCCCCCCC)cc2)cc1 | > 62.5 | 62.5 | > 62.5 | 31.3 | > 62.5 | 7.8 | 0.1 | > 62.5 |
| Br.Br.c1cn(CCCCn2ccc(=NC3CCCCC3)cc2)ccc1=NC1CCCCC1 | > 500 | 125 | 125 | 125 | > 500 | 125 | > 1 | > 500 |

| SMILES | MIC [1] [µg/mL] | MIC [2] [µg/mL] | MIC [3] [µg/mL] | MIC [4] [µg/mL] | MIC [5] [µg/mL] | MIC [6] [µg/mL] | Concentration [7] [%] | MIC [8] [µg/mL] |
| --- | --- | --- | --- | --- | --- | --- | --- | --- |
| Br.Br.CCCCCCCCN=c1ccn(CCCCCCCn2ccc(=NCCCCCCCC)cc2)cc1 | 31.3 | 1 | 1 | 2 | 7.8 | 0.5 | 0.005 | 1 |
| Br.Br.CCCCCCCCCCN=c1ccn(CCCCCCn2ccc(=NCCCCCCCCCC)cc2)cc1 | 7.8 | 7.8 | 2 | 2 | 2 | 1 | 0.01 | 3.9 |
| Br.Br.CCCCC(CC)CN=c1ccn(CCCCCCn2ccc(=NCC(CC)CCCC)cc2)cc1 (centres undefined) | > 250 | 3.9 | 2 | 7.8 | > 125 | 0.5 | > 1 | 125 |
| Br.Br.CCCCCCCCCCN=c1ccn(CCCCCCCCCCn2ccc(=NCCCCCCCCCC)cc2)cc1 | 15.6 | 15.6 | 15.6 | 7.8 | 7.8 | 2 | 0.01 | 31.3 |
| Br.Br.CCCCCCN=c1ccn(CCCCCCCCn2ccc(=NCCCCCC)cc2)cc1 | 125 | 3.9 | 2 | 3.9 | > 250 | 0.2 | > 1 | 7.8 |
| Br.Br.CCCCC(CC)CN=c1ccn(CCCCn2ccc(=NCC(CC)CCCC)cc2)cc1 (centres undefined) | 125 | 31.3 | 7.8 | 62.5 | > 125 | 1 | > 1 | > 125 |
| Br.Br.CCCCC(CC)CN=c1ccn(CCCCCn2ccc(=NCC(CC)CCCC)cc2)cc1 (centres undefined) | 125 | 15.6 | 7.8 | 15.6 | > 125 | 0.5 | > 1 | > 125 |
| CCCCCCN=c1ccn(CCCCCCCCCCCCn2ccc(=NCCCCCC)cc2)cc1.Cl.Cl | 15.6 | 0.5 | 1 | 1 | 7.8 | 0.2 | 0.01 | 1 |
| Br.Br.CCCCCCCCCCCCN=c1ccn(CCCCCCCCCCn2ccc(=NCCCCCCCCCCCC)cc2)cc1 | > 62.5 | > 62.5 | > 62.5 | > 62.5 | > 62.5 | 15.6 | 0.1 | > 62.5 |
| CCCCCCCN=c1ccn(CCCCCCn2ccc(=NCCCCCCC)cc2)cc1.Cl.Cl | > 62.5 | 2 | 2 | 3.9 | > 125 | 0.2 | > 1 | 3.9 |
| Br.Br.CCCCCCCCCCCCN=c1ccn(CCCCCCCCCn2ccc(=NCCCCCCCCCCCC)cc2)cc1 | > 62.5 | 62.5 | > 62.5 | 62.5 | 62.5 | 7.8 | 0.1 | > 62.5 |
| Br.Br.c1cn(CCCCCCCCCCn2ccc(=NC3CCCCC3)cc2)ccc1=NC1CCCCC1 | > 125 | 15.6 | 7.8 | 15.6 | > 125 | 0.2 | > 1 | > 125 |
| Br.Br.Clc1ccc(N=c2ccn(CCCCCn3ccc(=Nc4ccc(Cl)cc4)cc3)cc2)cc1 | > 125 | 125 | 31.3 | 125 | > 125 | 7.8 | > 1 | > 125 |
| CCCCCCCCN=c1ccn(CCCCCCCCCn2ccc(=NCCCCCCCC)cc2)cc1.Cl.Cl | 3.9 | 1 | 1 | 1 | 15.6 | 1 | 0.003 | 2 |
| Br.Br.N=c1ccn(CCCCCCCCn2ccc(=N)cc2)cc1 | > 500 | 250 | 125 | 125 | > 500 | 31.3 | > 1 | > 500 |
| CCCCCCCN=c1ccn(CCCCCCCCCCCCCCn2ccc(=NCCCCCCC)cc2)cc1.Cl.Cl | 2 | 1 | 1 | 2 | 3.9 | 1 | 0.01 | 3.9 |
